Reference: article PMC2688442 (Analytical biochemistry, 2009)

Legend:
[1] = test system: nNOS over eNOS in rat tissue; conditions: cited from earlier work
293T/nNOS cells = type: cell-based; conditions: for Cell health after treatment: 293T/nNOS cells during the period of A23187 stimulation; for Cytotoxicity: by visual inspection under a microscope; for Inhibition of cell growth: experimental conditions of the inhibition assay
nNOS over eNOS = conditions: cited from earlier work
nNOS in 293T/nNOS cells = test: Activation of nNOS in 293T/nNOS cells by A23187; type: cell-based, rat; conditions: A23187 5 μM, after the 8 h-incubation, deduced from Fig. 1C
Method in brief: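 HEK 293T cells stably transfected with rat nNOS cDNA (lipofection, Geneticin 0.8 mg/ml selection, single-cell cloning, highest-expressing clone), maintained in DMEM with 0.4 mg/ml Geneticin. At ~80% confluence, cells were exposed to 5 μM A23187 or left untreated, alongside WT 293T cells ± A23187. Nitrite in the culture medium was measured by Griess reagent at different times.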

Row | Structure (SMILES) | Cell health after treatment (293T/nNOS cells) | Cytotoxicity (293T/nNOS cells; 293T/nNOS cells) | Inhibition of cell growth (293T/nNOS cells; 293T/nNOS cells) | other results
1 | CSC(N)=NCCC[C@H](N)C(=O)O [Me-TC, S-methyl-L-thiocitrulline] |  |  |  | Inhibition of nNOS over eNOS in rat tissue (in words) [1]: better than Et-TC
2 | N=C(Nc1ccc(CCNCc2cccc(Cl)c2)cc1)c1cccs1 [AR-R17477] | remained healthy | no obvious cytotoxicity | Neither compound 3 nor AR-R17477 inhibited cell growth | 
3 | N=C(NCCC[C@H](N)C(=O)O)N[N+](=O)[O-] [NNA, N^ω-Nitro-L-arginine] | remained healthy |  |  | Cell death (293T/nNOS cells; 293T/nNOS cells under the experimental conditions of the inhibition assay): No cell death was observed
4 | CCSC(N)=NCCC[C@H](N)C(=O)O [Et-TC, S-ethyl-L-thiocitrulline] |  |  |  | Selectivity in vitro for nNOS inhibition over eNOS (in words) (nNOS over eNOS): more selective
5 | Cc1cc(N)nc(CC2CNCC2NCCNCCc2cccc(F)c2)c1 (centres unmarked) [compound 3, N-[4-(6-amino-4-methylpyridin-2-ylmethyl)pyrrolidin-3-yl]-N′-(3-fluorophenylethyl) ethane-1,2-diamine] |  | no obvious cytotoxicity | Neither compound 3 nor AR-R17477 inhibited cell growth | 
6 | CNc1ccc2oc(C[C@H]3O[C@@]4(CC[C@H]3C)O[C@H]([C@H](C)C(=O)c3ccc[nH]3)[C@H](C)C[C@H]4C)nc2c1C(=O)O [A23187] |  |  |  | Cell death with A23187 stimulation (293T/nNOS cells; 293T/nNOS cells, after 10 h with A23187): no obvious cell death; Nitrite concentration (nNOS in 293T/nNOS cells): ~ 18 μM
